Assay results as given in publication PMC10568112 (Journal of Pharmaceutical Analysis, 2023).
Where two headings read alike, the source gives them in different places.

Legend:
[1] = tested on: carboxylesterase of gut microbiota; type: in vitro ADME, Balb/c mice; conditions: for inhibition rate of tyrosol production: 120 min, SNZ 10 μg/mL, vs control group
In short: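 Gut bacteria incubations were set up as for the microbial metabolism assay, with test compound at a final 10 μg/mL. The carboxylesterase inhibitor BNPP was added at 1, 5 or 10 mM; cultures without BNPP served as control. Incubation was at 37 °C for 0, 15, 30, 60, 90 and 120 min. Inhibition of tyrosol production at 120 min was expressed relative to control.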

[2] = tested on: gut microbiota (intestinal bacteria incubation system); assay: Metabolism of SNZ by intestinal bacteria in vitro; type: in vitro ADME, Balb/c mice; conditions: SNZ 10 μg/mL; for course of metabolite content in intestinal bacteria incubation: 0-2 h
In short: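 Contents of male Balb/c intestine were mixed 1:30 (w/v) in anaerobic medium, kept under N2 and pre-incubated 30 min at 37 °C. Test compound was present at a final 10 μg/mL, and inactivated bacteria medium served as negative control. Shaking at 37 °C, 200 rpm was done in two separate runs: 0, 1, 2, 6, 12 and 24 h, then 0, 15, 30, 60, 90 and 120 min. Parent and metabolite contents were followed over time.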

[3] = Pharmacokinetics after oral SNZ in normal Balb/c mice and pseudo-germfree; type: in vivo; conditions: oral SNZ 109.2 mg/kg; for Cmax / half-life / Tmax: Balb/c, mouse, po, 109.2 mg/kg; for Cmax / half-life / Tmax / AUC(0−t) / AUC(0−∞): plasma, mean
[4] = Pharmacokinetics after oral SNZ in tumor mice and PGF tumor mice; type: in vivo, Balb/c mice; conditions: oral SNZ 109.2 mg/kg
[5] = Tissue distribution after oral SNZ in tumor bearing mice; type: in vivo, Balb/c mice; conditions: 20 min after oral SNZ 109.2 mg/kg; for tissues in which the metabolite is distributed: tumor mice
In short: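 Three tumour-bearing mice per group, conventional or PGF, were fasted overnight and dosed orally at 109.2 mg/kg. After 20 min they were anaesthetised with 20% urethane and PBS-perfused. Organs and tumour were homogenised in 3 volumes of PBS. 100 μL homogenate was mixed with 300 μL methanol containing glipizide (100 ng/mL), vortexed 1 min and centrifuged at 14,000 rpm for 10 min. Supernatant was analysed by HPLC-MS/MS.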

[6] = tumor mice (column head Normal), plasma, mean
[7] = PK parameters in PGF could not be fitted

course of metabolite content in intestinal bacteria incubation [2]	Cmax ([3]; normal Balb/c mice)	half-life ([3]; t1/2, normal Balb/c mice)	Tmax ([3]; normal Balb/c mice)	AUC(0−t) ([3]; normal Balb/c mice)	AUC(0−∞) ([3]; normal Balb/c mice)	AUC(0−t) [4, 6]	AUC(0−∞) [4, 6]	amount detected in tumor tissue of tumor mice compared with PGF tumor mice [5]	Structure (SMILES)	tissues in which the metabolite is distributed [5]	other results
									O=[N+]([O-])c1ccc(OP(=O)(O)Oc2ccc([N+](=O)[O-])cc2)cc1 [BNPP, bis-p-nitrophenyl phosphate]		effect on metabolic rate of SNZ by gut microbiota ([1]; BNPP 0, 1, 5 and 10 mM): inhibited in a dose-dependent manner; inhibition rate of tyrosol production ([1]; BNPP 1 mM): 81.5%; inhibition rate of tyrosol production ([1]; BNPP 5 mM): 93.1%; inhibition rate of tyrosol production ([1]; BNPP 10 mM): 100.0%; prolongation of SNZ metabolism compared with control group ([1]; BNPP 10 mM, within 120 min): approximately 60 min
gradually decreased	257 ng/mL	90.8 min	44 min	33814.78 µg/L/min	36004.16 µg/L/min	22373.93 µg/L/min	23773.54 µg/L/min	a large amount	OC[C@H]1O[C@@H](OCCc2ccc(O)cc2)[C@H](O)[C@@H](O)[C@@H]1O [Salidroside, salidroside]	liver, kidney, stomach, small intestine, etc.	highest peak concentration of metabolite in intestinal bacteria incubation ([2]; peak at 15 min): 3.29 µg/mL; Cmax ([3]; PGF mice): 82.7 ng/mL; half-life ([3]; t1/2, PGF mice): 14.2 min; Tmax ([3]; PGF mice): 16 min; AUC(0−t) ([3]; PGF mice): 3079.01 µg/L/min; AUC(0−∞) ([3]; PGF mice): 3205.99 µg/L/min; Cmax ([4]; Balb/c, mouse, plasma, po, 109.2 mg/kg, cmax, PGF tumor mice, mean): 75 ng/mL; half-life ([4]; Balb/c, mouse, plasma, po, 109.2 mg/kg, t1/2, PGF tumor mice, mean): 20.4 min; Tmax ([4]; Balb/c, mouse, plasma, po, 109.2 mg/kg, tmax, PGF tumor mice, mean): 18 min; AUC(0−t) ([4]; PGF tumor mice, plasma, mean): 2207.64 µg/L/min; AUC(0−∞) ([4]; PGF tumor mice, plasma, mean): 2452.12 µg/L/min
increased gradually with incubation time	126 ng/mL	110 min	36 min	13158.45 µg/L/min	13944.89 µg/L/min	8918.61 µg/L/min	9833.89 µg/L/min	a large amount	OCCc1ccc(O)cc1 [Tyrosol, tyrosol]	liver, kidney, stomach, small intestine, heart, spleen, lung, colon, and other organs and tissues	plasma concentration in PGF mice compared with normal group [3, 7]: lower than that in the normal group; plasma exposure in tumor mice compared with PGF tumor mice [4, 7]: significantly higher
